Experimental data: ChEMBL document CHEMBL4673248, “Discovery and Characterization of BAY 1214784, an Orally Available Spiroindoline Derivative Acting as a Potent and Selective Antagonist of the Human Gonadotropin-Releasing Hormone Receptor as Proven in a First-In-Human Study in Postmenopausal Women” (J Med Chem, 2020)
Active and inactive are the calls of the source. No cut-off for these calls is given here. Square brackets hold non-standard residues; d marks the D form. Peptide text beside a SMILES is read from it. dPhe(4-Cl) = N[C@H](Cc1ccc(Cl)cc1)C(=O)O; d2Nal = N[C@H](Cc1ccc2ccccc2c1)C(=O)O; dCit = NC(=O)NCCC[C@@H](N)C(=O)O; d3Pal = N[C@H](Cc1cccnc1)C(=O)O

Tests used:
[1] = biological target: T1, Gonadotropin-releasing hormone receptor (Homo sapiens, UniProt P30968); assay: Antagonist activity at human GnRH receptor expressed in CHO-K1 cells assessed as inhibition of buserelin-induced response preincubated for 20 mins followed by buserelin addition and measured after 60 mins by TR-FRET assay; assay type: cell-based
T1 sequence (P30968 whole entry): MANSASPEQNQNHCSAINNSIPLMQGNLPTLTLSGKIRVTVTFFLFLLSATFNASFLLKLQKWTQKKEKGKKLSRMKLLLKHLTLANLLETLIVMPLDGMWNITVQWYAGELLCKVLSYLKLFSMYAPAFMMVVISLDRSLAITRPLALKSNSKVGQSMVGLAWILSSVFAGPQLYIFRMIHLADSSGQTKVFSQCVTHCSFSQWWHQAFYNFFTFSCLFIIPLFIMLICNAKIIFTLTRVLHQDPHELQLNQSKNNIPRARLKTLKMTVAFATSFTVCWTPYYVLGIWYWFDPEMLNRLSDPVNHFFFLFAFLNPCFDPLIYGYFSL

[2] = biological target: T1, Gonadotropin-releasing hormone receptor; assay: Antagonist activity at human GnRH receptor expressed in CHO-K1 cells assessed as inhibition of LHRH-induced response preincubated for 20 mins followed by LHRH addition and measured after 60 mins by TR-FRET assay; assay type: cell-based
[3] = biological target: T2, Gonadotropin-releasing hormone receptor (Rattus norvegicus, UniProt P30969); assay: Antagonist activity at rat GnRH receptor expressed in CHO-K1 cells assessed as inhibition of buserelin-induced response preincubated for 20 mins followed by buserelin addition and measured after 60 mins by TR-FRET assay; assay type: cell-based
T2 sequence (P30969 whole entry): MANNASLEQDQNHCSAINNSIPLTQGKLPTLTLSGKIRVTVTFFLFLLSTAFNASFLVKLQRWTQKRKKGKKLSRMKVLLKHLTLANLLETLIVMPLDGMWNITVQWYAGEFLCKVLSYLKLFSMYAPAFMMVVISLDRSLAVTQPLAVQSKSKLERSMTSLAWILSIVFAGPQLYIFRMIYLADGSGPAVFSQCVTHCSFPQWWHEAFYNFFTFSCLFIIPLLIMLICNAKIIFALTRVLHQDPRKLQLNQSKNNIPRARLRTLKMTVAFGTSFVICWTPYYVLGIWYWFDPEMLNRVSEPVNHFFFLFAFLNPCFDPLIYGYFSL
Method in brief: (§1)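 Frozen rat-receptor cells: thawed, seeded overnight in serum-containing Ham's F12, Accutase-harvested, resuspended in serum-free medium with IP1-d2, 1 h at 37 °C. 1.0 × 10^4 cells/well, 20 min compound preincubation at rt, then 1× EC80 LHRH or buserelin in HEPES stimulation buffer pH 7.4 for 60 min at 37 °C. Tb-anti-IP1 lysis (1:38), HTRF read 60 min later.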

[4] = biological target: T1, Gonadotropin-releasing hormone receptor; assay: Inhibition of Tag-lite green-labeled agonist binding to terbium fluorophore-labeled human N-terminal SNAP-tag GnRh receptor expressed in HEK293 cells assessed as dissociation constant by TR-FRET assay; assay type: cell-based
[5] = biological target: T3, Gonadotropin-releasing hormone receptor (Homo sapiens) (UniProt P30968); assay: Inhibition of Tag-lite green-labeled agonist binding to terbium fluorophore-labeled human N-terminal SNAP-tag GnRh receptor expressed in HEK293 cells assessed as residence time by TR-FRET assay; assay type: cell-based; conditions: filed as antagonist
T3 sequence (whole entry): T1 sequence (P30968 whole entry)
Method in brief: (§2)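 Kinetic competition at rt: tracer at 10 nM final with compound, Tb-hGnRH-R cells injected in the reader. TR-FRET read at time zero and every 21 s. Baseline-subtracted traces fitted with the Motulsky–Mahan competitive kinetics model. At least two independent experiments, two replicates each.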

[6] = biological target: T3, Gonadotropin-releasing hormone receptor (Homo sapiens); assay: Inhibition of Tag-lite green-labeled agonist binding to terbium fluorophore-labeled human N-terminal SNAP-tag GnRh receptor expressed in HEK293 cells assessed as dissociation rate constant by TR-FRET assay; assay type: cell-based; conditions: filed as antagonist; method in brief: as §2
[7] = biological target: T3, Gonadotropin-releasing hormone receptor (Homo sapiens); assay: Inhibition of Tag-lite green-labeled agonist binding to terbium fluorophore-labeled human N-terminal SNAP-tag GnRh receptor expressed in HEK293 cells assessed as association rate constant by TR-FRET assay; assay type: cell-based; conditions: filed as antagonist; method in brief: as §2
[8] = biological target: T1, Gonadotropin-releasing hormone receptor; assay: Inhibition of Tag-lite green-labeled agonist binding to terbium fluorophore-labeled human N-terminal SNAP-tag GnRh receptor expressed in HEK293 cells assessed as equilibrium dissociation constant by TR-FRET assay; assay type: cell-based
Rattus norvegicus [9] = assay: Suppression of ovariectomized-induced increase in plasma luteinizing hormone level in Wistar Han rat at 0.1 mg/kg, sc measured up to 24 hrs; assay type: functional, organism-based; conditions: time hrs <=24
[10] = Lipophilicity, log D of the compound in pH 7.5 MeCN/H2O solution by reversed-phase HPLC analysis; assay type: physicochemical
Method in brief: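 Indirect reversed-phase HPLC at pH 7.5, calibrated with n-alkan-2-ones C3–C16. Compounds applied as 0.67 mM DMSO stocks in MeCN/H2O (1:1).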

[11] = biological target: T2, Gonadotropin-releasing hormone receptor; assay: Antagonist activity at rat GnRH receptor expressed in CHO-K1 cells assessed as inhibition of LHRH-induced response preincubated for 20 mins followed by LHRH addition and measured after 60 mins by TR-FRET assay; assay type: cell-based; method in brief: as §1
Rattus norvegicus [12] = assay: Suppression of ovariectomized-induced increase in plasma luteinizing hormone level in po dosed Wistar Han rat measured up to 24 hrs; assay type: functional; conditions: time hrs <=24
Method in brief: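 Ovariectomized rats given single oral doses, range 1 to 30 mg/kg. Plasma LH followed over time, with cetrorelix at 0.1 mg/kg sc as reference. ED50 calculated from the dose-response.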

[13] = Oral bioavailability in Wistar rat at 2 mg/kg by LC-MS/MS analysis; assay type: ADME, organism-based; conditions: in vivo
[14] = Intrinsic clearance in Han Wistar rat hepatocytes at 1 uM measured up to 90 mins by LC/MS/MS analysis; assay type: ADME, cell-based, Hepatocyte; conditions: for CLH: 1.5 h, 1 µM; for CLint scaled at 1 µM: Han Wistar, read-out: CLH (converted)
[15] = Clearance in Wistar rat at 0.5 mg/kg, iv by LC-MS/MS analysis; assay type: ADME, organism-based; conditions: in vivo; for CL: 0.5 mg/kg; for clearance: Wistar
[16] = Half life in Wistar rat at 0.5 mg/kg, iv by LC-MS/MS analysis; assay type: ADME, organism-based; conditions: in vivo

CC1N(S(=O)(=O)c2ccccc2)c2ccc(C(=O)NCc3ccccc3Cl)cc2C1(C)C (racemic)
IC50 [1]: 1410 nM
IC50 [2]: 3060 nM
IC50 [3]: 4840 nM

COc1cccc(-c2c(C)n(Cc3c(F)cccc3C(F)(F)F)c(=O)n(C[C@H](NCCCC(=O)O)c3ccccc3)c2=O)c1F [ELAGOLIX SODIUM]
Kd [4]: 3.21 nM
TIME [5]: 1.27 h
K [6]: 3.3 10^-4/s
K [7]: 2.06 10^5/M/s
Kd [8]: 1.19 nM

CC(=O)N[C@H](Cc1ccc2ccccc2c1)C(=O)N[C@H](Cc1ccc(Cl)cc1)C(=O)N[C@H](Cc1cccnc1)C(=O)N[C@@H](CO)C(=O)N[C@@H](Cc1ccc(O)cc1)C(=O)N[C@H](CCCNC(N)=O)C(=O)N[C@@H](CC(C)C)C(=O)N[C@@H](CCCNC(=N)N)C(=O)N1CCC[C@H]1C(=O)N[C@H](C)C(N)=O [CETRORELIX] (Ac-[d2Nal][dPhe(4-Cl)][d3Pal]SY[dCit]LRP[dA]-NH2)
Kd [4]: 0.0017 nM
TIME [5]: 0.583 h
K [6]: 1 10^-5/s
K [7]: 3.57 10^6/M/s
Kd [8]: 0.135 nM
Activity (Rattus norvegicus [9]): Active

O=C(NCc1ncccc1Cl)c1ccc2c(c1)C1(CCS(=O)(=O)CC1)C(C1CC1)N2S(=O)(=O)c1ccc(F)cc1 (stereo in doubt; 4a) [listing 1 of 2 here]
chromatographic logD [10]: 3
IC50 ([11]; cho-k1): 40 nM
IC50 [2]: 60 nM
ED50 (Rattus norvegicus [12]): 5.5 mg/kg

COc1ccc(S(=O)(=O)N2c3ccc(C(=O)NCc4ccccc4Cl)cc3C3(CCN(C(C)=O)CC3)C2C)cc1 (stereo in doubt; form 3)
bioavailability [13]: 1.3%
IC50 [1]: 28 nM
IC50 [2]: 15 nM
CLH [14]: 20 mL/min/kg
CL [15]: 31.7 mL/min/kg

CC(=O)N1CCC2(CC1)c1cc(C(=O)NCc3ccccc3Cl)ccc1N(S(=O)(=O)c1ccc(F)cc1)C2C (racemic)
chromatographic logD [10]: 3.25
IC50 [1]: 90 nM
IC50 [2]: 87 nM

CC(=O)N1CCC2(CC1)c1cc(C(=O)NCc3ncccc3Cl)ccc1N(S(=O)(=O)c1ccc(F)cc1)C2C (single isomer, unassigned)
bioavailability [13]: 18%
IC50 [1]: 35 nM
IC50 [2]: 53.5 nM
CLint scaled at 1 µM [14]: 11.7 mL/min/kg
clearance [15]: 28.3 mL/min/kg

O=C(NCc1ncccc1Cl)c1ccc2c(c1)C1(CCS(=O)(=O)CC1)C(C1CC1)N2S(=O)(=O)c1ccc(F)cc1 (stereo in doubt; 4a) [listing 2 of 2 here]
Activity (Rattus norvegicus [12]): Dose-dependent effect

COc1ccc(S(=O)(=O)N2c3ccc(C(=O)NCc4ccccc4Cl)cc3C3(CCN(C(C)=O)CC3)C2C)cc1 (stereo in doubt; form 1)
IC50 [1]: ≥ 20000 nM
IC50 [11]: ≥ 20000 nM
IC50 [2]: ≥ 20000 nM

COc1ccc(S(=O)(=O)N2c3ccc(C(=O)NCc4ccccc4Cl)cc3C3(CCN(C(C)=O)CC3)C2C)cc1 (stereo in doubt; form 2)
IC50 [1]: 99 nM
IC50 [11]: 29 nM
IC50 [2]: 41 nM
CLH [14]: 46.7 mL/min/kg
IC50 [3]: 34 nM
CL [15]: 78.3 mL/min/kg
half-life [16]: 0.82 h

N=S1(=O)CCC2(CC1)c1cc(NC(=O)c3cccnc3)ccc1N(S(=O)(=O)c1ccc(F)cc1)C2C1CC1 (stereo in doubt; form 1)
IC50 [1]: 58.5 nM
IC50 [2]: 32 nM

O=C(NCc1ncccc1Cl)c1ccc2c(c1)C1(CCS(=O)(=O)CC1)C(C1CC1)N2S(=O)(=O)c1ccc(F)cc1 (stereo in doubt)
bioavailability [13]: 27%
IC50 [11]: 40 nM
IC50 [2]: 60 nM
CLint scaled at 1 µM [14]: 4.17 mL/min/kg
clearance [15]: 30 mL/min/kg
half-life [16]: 2.1 h

O=C(NCc1ncc(C(F)(F)F)cc1Cl)c1ccc2c(c1)C1(CCS(=O)(=O)CC1)C(C1CC1)N2S(=O)(=O)c1ccc(F)cc1 (racemic)
IC50 [1]: 44 nM
IC50 [2]: 20 nM

CC(=O)N1CCC2(CC1)CN(S(=O)(=O)c1ccc(F)cc1)c1ccc(C(=O)NCc3ccccc3Cl)cc12
IC50 [1]: 1770 nM
IC50 [2]: 420 nM

CC(=O)N1CCC2(CC1)c1cc(C(=O)NCc3ccccc3Cl)ccc1N(Cc1ccc(F)cc1)C2C (racemic)
IC50 [1]: 18200 nM
IC50 [2]: 12800 nM

O=C(NCc1ncc(C(F)(F)F)cc1F)c1ccc2c(c1)C1(CCS(=O)(=O)CC1)C(C1CC1)N2S(=O)(=O)c1ccc(F)cc1 (racemic)
IC50 [1]: 246 nM
IC50 [2]: 84 nM

O=C(Nc1ccc2c(c1)C1(CCC(O)(C(F)(F)F)CC1)C(C1CC1)N2S(=O)(=O)c1ccc(F)cc1)c1cccnc1 (configuration not stated)
IC50 [1]: 228 nM
IC50 [2]: 78 nM

CC1N(S(=O)(=O)c2ccc(F)cc2)c2ccc(C(=O)NCc3ccccc3Cl)cc2C12CCNCC2 (stereo in doubt)
IC50 [1]: 172 nM
IC50 ([11]; cho-k1): 27 nM
IC50 [2]: 99 nM
CLint scaled at 1 µM [14]: 33.3 mL/min/kg
clearance [15]: 23.3 mL/min/kg
half-life [16]: 8.1 h

COc1ccc(S(=O)(=O)N2c3ccc(C(=O)NCc4ccccc4Cl)cc3C(C)(C)C2C)cc1 (stereo in doubt; form 1)
IC50 [1]: 1530 nM
IC50 [11]: 726 nM
IC50 [2]: 568 nM
IC50 [3]: 1110 nM

CC(=O)N1CCC2(CC1)c1cc(NC(=O)c3cccnc3)ccc1N(S(=O)(=O)c1ccc(F)cc1)C2C1CC1 (racemic)
IC50 [1]: 68 nM
IC50 [2]: 34 nM

COc1ccc(S(=O)(=O)N2c3ccc(C(=O)NCc4ccccc4Cl)cc3C(C)(C)C2C)cc1 (stereo in doubt; form 2)
IC50 [1]: ≥ 20000 nM
IC50 [11]: ≥ 20000 nM
IC50 [2]: ≥ 20000 nM
IC50 [3]: ≥ 20000 nM

COc1ccc(S(=O)(=O)N2c3ccc(C(=O)NCc4ccccc4Cl)cc3C(C)(C)C2C)cc1 (stereo in doubt; 1a)
chromatographic logD [10]: 3.8
IC50 [1]: 1500 nM
IC50 [11]: 730 nM
IC50 [2]: 570 nM
CLint scaled at 1 µM [14]: 51.7 mL/min/kg
IC50 [3]: 1100 nM

COc1ccc(S(=O)(=O)N2c3ccc(C(=O)NCc4ccccc4Cl)cc3C(C)(C)C2C)cc1 (racemic)
IC50 [1]: 6620 nM
IC50 [11]: 1420 nM
IC50 [2]: 365 nM
IC50 [3]: 4870 nM

O=C(Nc1ccc2c(c1)C1(CCC(O)CC1)C(C1CC1)N2S(=O)(=O)c1ccc(F)cc1)c1cccnc1 (configuration not stated)
IC50 [1]: 61 nM
IC50 [2]: 26 nM

CC(=O)N1CCC2(CC1)c1cc(C(=O)NCc3ccccc3Cl)ccc1N(S(=O)(=O)c1ccccc1)C2C (racemic)
IC50 [1]: 131 nM
IC50 [2]: 53 nM

O=C(Nc1ccc2c(c1)C1(CCS(=O)(=O)CC1)C(C1CC1)N2S(=O)(=O)c1ccc(F)cc1)c1cccnc1 (configuration not stated)
IC50 [1]: 45 nM
IC50 [2]: 20 nM
